Measurements: ChEMBL document CHEMBL3632518, “Synthesis and anti-HCV determinant motif identification in pyranone carboxamide scaffold” (Bioorg Med Chem Lett, 2015)

Legend:
[1] = Cytotoxicity against human HuH7 cells after 3 days by tetrazolium dye method; type: cell-based, Huh-7
Outline: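 LucNeo#2 replicon-bearing Huh-7 cells, 5×10^3 cells/well, grown without G418 with various compound concentrations at 37°C for 3 days. Viable cell number measured by water-soluble tetrazolium dye (Tetracolor One) method. CC50 taken as concentration reducing viable cell number by 50%.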

Hepatitis C virus = assay: Antiviral activity against HCV genotype 1b infected in human HuH7 cells after 3 days by luciferase reporter gene assay; type: functional, organism-based, Hepacivirus hominis; conditions: Huh-7, 72 h
Outline: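 Huh-7 cells carrying self-replicating subgenomic genotype 1b HCV replicon with luciferase reporter (LucNeo#2), kept in DMEM high glucose plus 10% heat-inactivated FBS and 1 mg/ml G418. Seeded at 5×10^3 cells/well without G418 with various compound concentrations (DMSO stocks, 20 mM or higher); 37°C, 3 days. Cells PBS-washed, lysed, luciferase read by luminometer. EC50 from inhibition of luciferase activity.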

Row | EC50 (Hepatitis C virus) [µM] | Compound | CC50 at 72 h [1] [µM]
1 | > 20 | COc1ccccc1NC(=O)c1c(NCCO)cc(-c2ccc(Br)cc2)oc1=O | > 20
2 | 7.1 | O=C(Nc1ccc(Cl)cc1)c1c(NCCO)cc(-c2cccc(Br)c2)oc1=O | 17
3 | 4.1 | COc1ccc(-c2cc(NO)c(C(=O)NC3CCCCC3)c(=O)o2)cc1 | 13.9
4 | 2.3 | O=C(NC1CCCCC1)c1c(NO)cc(-c2ccccc2)oc1=O | 10.5
5 | 3.2 | O=C(NC1CCCCC1)c1c(NO)cc(-c2ccc(F)cc2)oc1=O | 11.4
6 | > 100 | CONc1cc(-c2ccc(C)cc2)oc(=O)c1C(=O)NCCCO | > 100
7 | 6 | O=C(Nc1ccc(Br)cc1)c1c(NO)cc(-c2cccs2)oc1=O | > 20
8 | > 20 | COc1ccccc1NC(=O)c1c(NCCO)cc(-c2cccs2)oc1=O | > 20
9 | > 20 | COc1cccc(NC(=O)c2c(NCCO)cc(-c3ccc(Br)cc3)oc2=O)c1 | > 20
10 | 3.5 | O=C(Nc1cc([N+](=O)[O-])ccc1O)c1c(NO)cc(-c2ccccc2)oc1=O | > 20
11 | 3.3 | O=C(NC1CC1)c1c(NO)cc(-c2ccc(F)cc2)oc1=O | > 20
12 | 1.3 | O=C(Nc1ccccc1)c1c(NO)cc(-c2cccs2)oc1=O | > 20
13 | 0.65 | O=C(Nc1ccc(F)cc1)c1c(NO)cc(-c2cccs2)oc1=O | > 20
14 | > 20 | CCOc1ccccc1NC(=O)c1c(NCCO)cc(-c2cccc(Br)c2)oc1=O | > 20
15 | 3.8 | O=C(Nc1ccc(Cl)cc1)c1c(NO)cc(-c2cccs2)oc1=O | > 20
16 | 1.2 | O=C(Nc1cccc(C(F)(F)F)c1)c1c(NO)cc(-c2ccccc2)oc1=O | 19
17 | 5 | Cc1ccc(-c2cc(NO)c(C(=O)NC3CCCCC3)c(=O)o2)cc1 | 10.1
18 | 0.35 | COc1ccccc1NC(=O)c1c(NO)cc(-c2ccccc2)oc1=O | > 20
19 | > 20 | CCOc1ccccc1NC(=O)c1c(NCCO)cc(-c2ccc(Br)cc2)oc1=O | > 20
20 | 2.2 | O=C(NC1CCCCC1)c1c(NO)cc(-c2ccc(Cl)cc2)oc1=O | 8.8
21 | 13 | O=C(Nc1ccc(Br)cc1)c1c(NCCO)cc(-c2cccc(Br)c2)oc1=O | > 20
22 | 0.36 | CCC[C@H](NC(=O)[C@@H]1[C@H]2CCC[C@H]2CN1C(=O)[C@@H](NC(=O)[C@@H](NC(=O)c1cnccn1)C1CCCCC1)C(C)(C)C)C(=O)C(=O)NC1CC1 [TELAPREVIR] | > 20
23 | 0.63 | COc1cccc(NC(=O)c2c(NO)cc(-c3ccccc3)oc2=O)c1 | > 20

Row | EC50 (Hepatitis C virus) [µM] | Compound | CC50 at 72 h [1] [µM]
24 | 0.47 | Cc1cccc(NC(=O)c2c(NO)cc(-c3cccs3)oc2=O)c1 | > 20
25 | > 100 | O=C(NCCO)c1c(N2CCCCC2)cc(-c2ccc(F)cc2)oc1=O | > 100
26 | 0.2 | COc1ccc(NC(=O)c2c(NO)cc(-c3cccs3)oc2=O)cc1 | > 20
27 | 1.1 | CCOc1ccccc1NC(=O)c1c(NO)cc(-c2ccccc2)oc1=O | > 20
28 | 15 | O=C(NCCBr)c1c(NCCO)cc(-c2cccs2)oc1=O | > 20
29 | > 20 | O=C(Nc1ccccc1)c1c(NCCO)cc(-c2cccc(Br)c2)oc1=O | > 20
30 | 1.8 | O=C(Nc1cccc(C(F)(F)F)c1)c1c(NO)cc(-c2cccs2)oc1=O | 11
31 | 0.39 | Cc1ccc(NC(=O)c2c(NO)cc(-c3cccs3)oc2=O)cc1 | > 20
32 | 5.5 | O=C(Nc1ccc(F)cc1)c1c(NCCO)cc(-c2cccc(Br)c2)oc1=O | > 20
33 | 2.9 | O=C(NC1CC1)c1c(NO)cc(-c2ccc(Cl)cc2)oc1=O | 12.8
34 | > 20 | COc1cccc(NC(=O)c2c(NCCO)cc(-c3cccs3)oc2=O)c1 | > 20
35 | 1.7 | O=C(Nc1ccccc1O)c1c(NO)cc(-c2ccccc2)oc1=O | 14
36 | 0.48 | Nc1ccccc1NC(=O)c1c(NO)cc(-c2ccccc2)oc1=O | > 20
37 | 6 | COc1ccccc1NC(=O)c1c(NCCO)cc(-c2cccc(Br)c2)oc1=O | > 20
38 | > 20 | O=C(Nc1ccccc1O)c1c(NCCO)cc(-c2ccccc2)oc1=O | > 20
39 | 0.25 | Nc1ccccc1NC(=O)c1c(NO)cc(-c2cccs2)oc1=O | > 20
40 | 14.4 | O=C(Nc1ccc(Br)cc1)c1c(NCCO)cc(-c2ccc(Br)cc2)oc1=O | > 20
41 | 10 | O=C(Nc1ccc(Cl)cc1)c1c(NCCO)cc(-c2ccc(Br)cc2)oc1=O | > 20
42 | 5.1 | CCOc1ccccc1NC(=O)c1c(NCCO)cc(-c2cccs2)oc1=O | 10
43 | > 20 | CCOc1ccccc1NC(=O)c1c(NCCO)cc(-c2ccccc2)oc1=O | > 20
44 | 14 | COc1ccc(NC(=O)c2c(NCCO)cc(-c3ccc(Br)cc3)oc2=O)cc1 | > 20
45 | 0.59 | Cc1ccccc1NC(=O)c1c(NO)cc(-c2cccs2)oc1=O | > 20
